Activity calls are given as the source filed them. The rule behind the calls is not given here.

The subject of one data set is CCRF-CEM. The experiment in a line: (§1) Cytotoxicity against human CEM cells after 72 hrs by coulter counter analysis. It is filed as cell-based. Particulars: 72 h; for CC50: human, ccrf-cem; for IC50: Homo sapiens, CCRF-CEM. In short, it runs like this: (§2)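 Tumour cells, (5–7.5) × 10⁴ per well, were grown with graded compound amounts at 37 °C in humidified CO₂. Growth time was 48 h for L1210, 72 h for CEM and 96 h for HeLa. Cells were then counted with a Coulter counter. IC50 was the concentration reducing cell proliferation by 50%.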

Data set [1] relates to Human immunodeficiency virus 2. The experiment in a line: Antiviral activity against HIV2 ROD infected in human CEM cells assessed as reduction of virus-induced cytopathogenicity after 4 to 5 days by trypan blue dye exclusion method. It is filed as functional, organism-based. Particulars: Human immunodeficiency virus 2, ISOLATE ROD, CCRF-CEM.
In data set [2] the test system is Human immunodeficiency virus 1. Briefly: Antiviral activity against HIV1 3B infected in human CEM cells assessed as reduction of virus-induced cytopathogenicity after 4 to 5 days by trypan blue dye exclusion method. The following applies: Human immunodeficiency virus 1, 3B, CCRF-CEM. It counts as functional, organism-based.
Data set [3] has as its system Human immunodeficiency virus 2. Briefly: Antiviral activity against HIV2 ROD infected in human TK-deficient CEM cells assessed as reduction of virus-induced cytopathogenicity after 4 to 5 days by trypan blue dye exclusion method. It counts as functional, organism-based. Particulars: Human immunodeficiency virus 2, ISOLATE ROD, CCRF-CEM.
Another data set deals with L1210. Briefly: Cytotoxicity against mouse L1210 cells after 48 hrs by coulter counter analysis. Particulars: L1210, 48 h. It counts as cell-based. In short, it runs like this:
as §2

Another data set relates to HeLa. The experiment in a line: Cytotoxicity against human HeLa cells after 96 hrs by coulter counter analysis. It counts as cell-based. In outline:
as §2

Data set [4] relates to Human immunodeficiency virus 1. The experiment in a line: Antiviral activity against HIV1 NL4.3 infected in human MT4 cells assessed as reduction of virus-induced cytopathogenicity after 4 to 5 days by trypan blue dye exclusion method. It is filed as functional, organism-based. The following applies: Human immunodeficiency virus 1, NL4.3, MT4. In short, it runs like this: (§3)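 MT-4 cells (~3 × 10⁵ cells/mL) were infected with 100 CCID50/mL of HIV and cultured with compound dilutions for 4–5 days at 37 °C in humidified CO₂. Viable cells were counted by trypan blue dye exclusion. EC50 was the concentration giving 50% inhibition of the HIV-induced cytopathic effect.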

The next data set deals with MT4. Briefly: Cytotoxicity against human MT4 cells after 4 to 5 days by trypan blue dye exclusion method. It is filed as cell-based.
Data set [5] concerns Human immunodeficiency virus 2. Briefly: Antiviral activity against HIV2 ROD infected in human MT4 cells assessed as reduction of virus-induced cytopathogenicity after 4 to 5 days by trypan blue dye exclusion method. It counts as functional, organism-based. The following applies: Human immunodeficiency virus 2, ISOLATE ROD. In short, it runs like this:
as §3

A short description of data set [6]: Prodrug activation assessed as carboxypeptidase Y (unknown origin)-mediated drug metabolism after 13 hrs by 31P-NMR analysis. It counts as ADME, Homo sapiens. In outline:
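The substrate was dissolved in acetone-d6 and mixed with Trizma buffer (pH 7.6) for the carboxypeptidase Y incubation.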

Data set [7] is described as follows: as §1. It is filed as cell-based, CCRF-CEM. Particulars: human, CEM cells (CCRF-CEM). In outline: as §2
The subject of data set [8] is Mammalian orthoreovirus 1. The experiment in a line: Antiviral activity against Reovirus-1 infected in African green monkey Vero cells at 100 uM. It is filed as functional, cell-based.
The test system of another data set is Sindbis virus. Briefly: Antiviral activity against Sindbis virus infected in African green monkey Vero cells at 100 uM. It is filed as functional, organism-based.
The test system of another data set is Human alphaherpesvirus 2. The experiment in a line: Antiviral activity against HSV2 infected in HEL cells at 100 uM. It counts as functional, organism-based.
Another data set has as its system Human alphaherpesvirus 1. The experiment in a line: Antiviral activity against HSV1 infected in HEL cells at 100 uM. It is filed as functional, organism-based.
In a further data set the test system is Human orthopneumovirus. The experiment in a line: Antiviral activity against Respiratory syncytial virus infected in human HeLa cells at 100 uM. It counts as functional, organism-based.
Data set [9] deals with Human immunodeficiency virus type 1 reverse transcriptase (Human immunodeficiency virus 1) (UniProt Q72547). Briefly: Activity at HIV reverse transcriptase.
The test system of data set [10] is Influenza A virus. The experiment in a line: Antiviral activity against Influenza A virus H1N1 infected in MDCK cells at 100 uM. It is filed as functional, organism-based.
Another data set relates to Human respirovirus 3. Briefly: Antiviral activity against Parainfluenza virus 3 infected in African green monkey Vero cells at 100 uM. It is filed as functional, organism-based.
In the next data set the test system is Feline coronavirus. Briefly: Antiviral activity against Feline coronavirus infected in CRFK cells at 100 uM. It counts as functional, organism-based.
The next data set concerns Punta Toro virus. Briefly: Antiviral activity against Punta Toro virus infected in African green monkey Vero cells at 100 uM. It counts as functional, organism-based.
The next data set has as its system Coxsackievirus. The experiment in a line: Antiviral activity against Coxsackievirus B4 infected in human HeLa cells at 100 uM. It is filed as functional, organism-based.
In the next data set the test system is Vaccinia virus. Briefly: Antiviral activity against Vaccinia virus infected in HEL cells at 100 uM. It is filed as functional, organism-based. Particulars: Orthopoxvirus vaccinia.
The subject of another data set is Felid alphaherpesvirus 1. Briefly: Antiviral activity against Feline herpesvirus infected in CRFK cells at 100 uM. It is filed as functional, organism-based.
Data set [11] has as its system Vesicular stomatitis virus. Briefly: Antiviral activity against Vesicular stomatitis virus infected in human HeLa cells at 100 uM. It counts as functional, organism-based.
The subject of data set [12] is Influenza A virus. The experiment in a line: Antiviral activity against Influenza A virus H3N2 infected in MDCK cells at 100 uM. It counts as functional, organism-based.

The compound `C[C@H](NP(=O)(Oc1ccccc1)OC1C[C@H](CO)[C@@H](O)C1)C(=O)OC(C)(C)C` (mixture of isomers) registered a CC50 in the data set on CCRF-CEM of more than 250 µM. Further, the EC50 is more than 250 µM in data set [1], more than 250 µM in data set [2] and 250 µM in data set [3].
In the case of `C[C@H](NP(=O)(Oc1cccc2ccccc12)O[C@@H]1CC[C@H](O)[C@H]1CO)C(=O)OCC(C)(C)C` (some centres not stated), the IC50 in the data set with L1210 came out at 70 µM; in the data set on CCRF-CEM, 64 µM; in the data set with HeLa it was 94 µM. Besides, the EC50 in data set [4] and in data set [5] was more than 50 µM each time. This compound came in with a 50% cytotoxic concentration (CC50) in the data set on MT4 of 112 µM.
On to `C[C@H](NP(=O)(Oc1cccc2ccccc12)OC1C[C@H](CO)[C@@H](O)C1)C(=O)OC1CCCCC1` (mixture of isomers), for which, in the data set with CCRF-CEM, the CC50 is more than 250 µM. The values for the EC50 in data set [1], in data set [2] and in data set [3] were more than 50 µM, more than 50 µM and 50 µM, respectively. Moreover, the Stability result in data set [6] is “Stable”.
`OC[C@H]1CC(O)C[C@@H]1O` (some centres not stated) returned a 50% cytotoxic concentration (CC50) with CCRF-CEM of more than 250 µM. The concentration giving a half-maximal response (EC50) in [1] and in data set [2] was more than 250 µM in each case.
With `O=C(OCc1ccccc1)OC[C@H]1CC(O)C[C@@H]1OC(=O)OCc1ccccc1` (some centres not stated), the midpoint of cytotoxicity in [7], the CC50 at 72 h, lay at 110 µM. In addition, the EC50 in [1] and in [2] was more than 50 µM each time.
As for `CCCCCOC(=O)[C@H](C)NP(=O)(Oc1ccccc1)O[C@@H]1CC[C@H](O)[C@H]1CO` (some centres not stated), the figures for the 50% inhibitory concentration (IC50) in the data set on L1210, with CCRF-CEM and in the data set with HeLa were 116 µM, 106 µM and 166 µM, respectively. For the same compound, the concentration giving a half-maximal response (EC50) in [4] is more than 250 µM; in [5], 145 µM. In addition, the half-maximal cytotoxic concentration (CC50) in the data set with MT4 is more than 250 µM.
`OC[C@H]1[C@H](O)CC[C@@H]1O`: the IC50 was 55 µM with L1210, not below 250 µM in the data set on CCRF-CEM and 175 µM with HeLa. For the same compound, the result (in [8]; in the data set with Sindbis virus; with Human alphaherpesvirus 2; in the data set on Human alphaherpesvirus 1; in the data set on Human orthopneumovirus; in data set [9]) was inactive. For the same compound, the result in the data set with Influenza A virus [10], with Human respirovirus 3, in the data set with Feline coronavirus, in the data set with Punta Toro virus, with Coxsackievirus and in the data set on Vaccinia virus was inactive. Also, the outcome (in the data set with Felid alphaherpesvirus 1; in data set [11]; in the data set on Influenza A virus [12]) was inactive. Moreover, the 50% cytotoxic concentration (CC50) is more than 250 µM with CCRF-CEM and 90 µM in the data set with MT4. The EC50 in data set [1] is 12 µM; in data set [4] it was 6.7 µM; in [5], 7.5 µM; in [2], 3.8 µM.
For `C[C@H](NP(=O)(Oc1ccccc1)OC1C[C@H](CO)[C@@H](O)C1)C(=O)OC1CCCCC1` (mixture of isomers), the CC50 in the data set on CCRF-CEM was more than 250 µM. Besides, the EC50 was more than 250 µM in data set [1], more than 250 µM in data set [2] and 250 µM in data set [3].
In the case of `COC(=O)[C@@H](NP(=O)(Oc1ccccc1)OC1C[C@H](CO)[C@@H](O)C1)C(C)C` (mixture of isomers), the CC50 in the data set with CCRF-CEM was more than 250 µM. Further, the EC50 was more than 250 µM in [1], more than 250 µM in data set [2] and 250 µM in data set [3].
`COC(=O)[C@H](C)NP(=O)(Oc1ccccc1)OC1C[C@H](CO)[C@@H](O)C1` (mixture of isomers) gave a CC50 with CCRF-CEM of more than 250 µM. Besides, the EC50 in data set [1] is more than 250 µM; in data set [2] it was more than 250 µM; in data set [3], 250 µM.
Compound `O=C(OCc1ccccc1)OC[C@H]1[C@H](O)CC[C@@H]1OC(=O)OCc1ccccc1` returned a CC50 at 72 h in data set [7] of 94 µM. Besides, the EC50 in data set [1] was found to be 5.4 µM; in data set [2] it was 2.1 µM. In addition, the outcome in data set [9] was inactive.

(Values after ChEMBL document CHEMBL3396947, “Synthesis and biological evaluation of phosphoramidate prodrugs of two analogues of 2-deoxy-d-ribose-1-phosphate directed to the discovery of two carbasugars as new potential anti-HIV leads” (Bioorg Med Chem, 2015).)
